Assay outcomes deposited in PubChem by several laboratories.
SUMO HTRF inh: SUMOylation inhibition. P63279. inhibition, % at 35 µM. HTRF SUMOylation assay, SAE1/SAE2 + UBC9, in vitro. 290,000 compounds, 0.36% hits; in the data active means inhibition above about 50%, passing the limit was not always enough
UBC13 inh: human UBC13 polyubiquitination inhibition | inhibition, % at 20 µM | UBC13 polyubiquitin chain formation, TR-FRET | AID 485273 | 330,000 compounds, 0.47% hits | P61088; in the data active means inhibition above about 45%, passing the limit was not always enough
GSTO1 inh: GSTO1 inhibition, counter-screen for RBBP9 inhibitors | inhibition, % at 5.96 µM | P78417 | 300,000 compounds, 1.1% hits | recombinant GSTO1, activity-based probe fluorescence polarization;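 active means inhibition above the campaign mean inhibition plus 3 SD, cut at about 35% in these data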
Apaf-1 inh: human Apaf-1 inhibition | O14727 | reconstituted apoptosome caspase-3 activity, DEVD-Rh110 fluorescence | inhibition, % at 20 µM | 330,000 compounds, 0.71% hits | AID 489030; active means inhibition of at least 40% at 20 µM
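Material: reconstituted apoptosome with Apaf-1, cytochrome c, caspase-9, procaspase-3, dATP. Technique: Rh110 fluorescence intensity. Buffer or medium: pH 7.5 Hepes buffer with CHAPS, BSA, DTT. Times: 30 min plus 50 min, RT.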
Rin1 Abl inh: human Rin1-Abl interaction inhibition | inhibition, % at 7.35 µM | P00519+Q13671 | TR-FRET Rin1/Abl binding, biochemical | AID 588664 | 360,000 compounds, 0.4% hits; in the data active means inhibition above about 5%, passing the limit was not always enough
PAD4 FP inh: PAD4 (human) enzyme inhibition. Q9UM07. recombinant PAD4, RCA probe fluorescence polarization. inhibition, % at 6.36 µM. 330,000 compounds, 0.41% hits;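 active means percent inhibition above a cutoff equal to the mean of all tested compounds plus 3 SD, cut at about 15% in these data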
A number is an active result. A selection: hits, their analogues and other compounds. The true share with any hit is near 2.2%.

`Cc1cc(OCC(=O)NCC(c2ccc(F)cc2)N2CCOCC2)ccc1Cl` (centres undefined) gave UBC13 inh inactive, Apaf-1 inh inactive, Rin1 Abl inh inactive and PAD4 FP inh inactive.
`C[C@](N)(Cc1ccc(O)c(O)c1)C(=O)O` gave SUMO HTRF inh 90.5 and Rin1 Abl inh inactive.
O=C(O)c1ccc(Cl)c(NC(=O)C2CCN(S(=O)(=O)c3cccs3)CC2)c1 was read as Rin1 Abl inh inactive.
`CC1C(=O)N(Cc2cn(CCC3OCCCO3)nn2)CCS(=O)(=O)N1Cc1ccc(-c2ccc(Cl)nc2)cc1` (centres undefined) gave Rin1 Abl inh inactive.
Screening Cn1ccc2c(-c3ccc4c(c3)OCCO4)cc3c(c21)C1CCC3O1 (centres undefined) returned Rin1 Abl inh inactive.
Screening COc1c(F)cccc1C1=CC(=O)C[C@H](c2ccc(F)cc2)C1 returned Rin1 Abl inh inactive.
For CC(=O)Nc1ccc(S(=O)(=O)N(C)CC(=O)OCC(=O)Nc2cc(C)on2)cc1 the results were UBC13 inh inactive, Apaf-1 inh inactive, Rin1 Abl inh inactive and PAD4 FP inh inactive.
CCN(CC)CCNC(=O)c1ccc2c(c1NCCO)C(=O)c1ccccc1C2=O was read as SUMO HTRF inh inactive, UBC13 inh inactive, GSTO1 inh inactive, Apaf-1 inh 54, Rin1 Abl inh inactive and PAD4 FP inh inactive.
Screening CCc1nnc(NC(=O)c2cc(-c3ccco3)nc3ccccc23)s1 returned SUMO HTRF inh 67, UBC13 inh inactive, GSTO1 inh inactive, Apaf-1 inh inactive, Rin1 Abl inh inactive and PAD4 FP inh inactive.
`CC(/C=N/NC(=O)Cc1cc(=O)[nH][nH]1)=C\c1ccccc1` gave SUMO HTRF inh inactive, UBC13 inh inactive, GSTO1 inh inactive, Apaf-1 inh 60, Rin1 Abl inh inactive and PAD4 FP inh inactive.
Cc1c(Cl)ccc2c(C(N)=O)cc(-c3ccccn3)nc12 was read as SUMO HTRF inh inactive, UBC13 inh inactive, GSTO1 inh inactive, Apaf-1 inh inactive, Rin1 Abl inh inactive and PAD4 FP inh inactive.
NC(=O)CCCn1c(C(=O)c2ccc(Cl)cc2)c2ccc([N+](=O)[O-])cc2[n+]1[O-] was read as UBC13 inh inactive, GSTO1 inh inactive, Apaf-1 inh inactive, Rin1 Abl inh inactive and PAD4 FP inh inactive.
For CC1NC(=O)NC1CCCCCC(=O)NCCc1ccccc1 (centres undefined) the results were SUMO HTRF inh inactive, UBC13 inh inactive, GSTO1 inh inactive, Apaf-1 inh inactive, Rin1 Abl inh 83.2 and PAD4 FP inh inactive.
`CN(C)C(=O)CN1CCN(C(=O)CCl)CC1` gave SUMO HTRF inh inactive, UBC13 inh inactive, GSTO1 inh 61.0, Apaf-1 inh inactive, Rin1 Abl inh inactive and PAD4 FP inh inactive.
Cc1ccc(S(=O)(=O)N/N=C/c2ccc(O)c(O)c2)cc1[N+](=O)[O-] was read as SUMO HTRF inh inactive, UBC13 inh inactive, GSTO1 inh 50, Apaf-1 inh inactive, Rin1 Abl inh inactive and PAD4 FP inh inactive.
For Cc1ccc(O)c(NC(=O)c2noc(C(C)C)c2[N+](=O)[O-])c1 the results were SUMO HTRF inh inactive, UBC13 inh inactive, GSTO1 inh 35.2, Apaf-1 inh inactive, Rin1 Abl inh inactive and PAD4 FP inh inactive.
CCN(C[C@H]1N[C@@](C)(C(=O)OC)[C@H]2C(=O)N(Cc3ccccc3)C(=O)[C@@H]12)C(=O)Nc1ccc(OC)cc1 was read as UBC13 inh inactive, Apaf-1 inh inactive, Rin1 Abl inh inactive and PAD4 FP inh inactive.
For O=[N+]([O-])c1c(NCCCO)cc(SCc2ccco2)c2nonc12 the results were SUMO HTRF inh 90, UBC13 inh inactive, GSTO1 inh 35, Apaf-1 inh inactive, Rin1 Abl inh inactive and PAD4 FP inh inactive.
`COc1ccc(S(=O)(=O)Nc2cc(Sc3ncn[nH]3)c(O)c3ccccc23)cc1` gave SUMO HTRF inh 88.
`Cc1oc2c(c(C)cc3oc(=O)c(CC(=O)NCC(=O)NCC(=O)NCC(C)O)c(C)c32)c1C` (centres undefined) gave SUMO HTRF inh 60, UBC13 inh inactive, Apaf-1 inh inactive and Rin1 Abl inh inactive.
Screening O=C(NCCC1CCCCN1S(=O)(=O)c1ccccc1)C(=O)Nc1ccc(F)cc1F (centres undefined) returned UBC13 inh inactive, GSTO1 inh inactive, Apaf-1 inh inactive, Rin1 Abl inh inactive and PAD4 FP inh inactive.
`CC1=CC(=Nc2c(C)n(C)n(-c3ccccc3)c2=O)C=C(C)C1=O` gave SUMO HTRF inh inactive, UBC13 inh inactive, GSTO1 inh 50, Apaf-1 inh inactive, Rin1 Abl inh inactive and PAD4 FP inh inactive.
For COc1ccc(N2C(=O)[C@@H]3[C@H](C2=O)[C@H]2c4ccccc4C=CN2[C@@H]3C(=O)Nc2ccccc2)cc1 the results were SUMO HTRF inh inactive, UBC13 inh inactive, GSTO1 inh inactive, Apaf-1 inh 67.1, Rin1 Abl inh inactive and PAD4 FP inh inactive.
For CC1CCN(CCNC(=O)C2CCCN(c3ncnc4c3nc3n4CCCCC3)C2)CC1 (centres undefined) the results were SUMO HTRF inh inactive, UBC13 inh inactive, GSTO1 inh inactive, Apaf-1 inh inactive, Rin1 Abl inh inactive and PAD4 FP inh inactive.
Screening C=CC(=O)Nc1ccc(Nc2nc(NC3CCC(N(C)C)CC3)nc3c2ncn3C(C)C)cc1 (centres undefined) returned UBC13 inh inactive, Apaf-1 inh 45.9, Rin1 Abl inh inactive and PAD4 FP inh inactive.
Oc1ccc(N=Nc2ccc3c(c2)OCCO3)c(O)c1 was read as SUMO HTRF inh inactive, UBC13 inh inactive, GSTO1 inh inactive, Apaf-1 inh inactive, Rin1 Abl inh inactive and PAD4 FP inh inactive.
CC1=C(C)/C(=N\OS(=O)(=O)c2ccccc2)C=CC1=O was read as SUMO HTRF inh inactive, UBC13 inh inactive, GSTO1 inh 34.9, Apaf-1 inh inactive, Rin1 Abl inh inactive and PAD4 FP inh inactive.
